Arbovirus inh: arbovirus infection inhibition; arbovirus infection cell-based antiviral screen; inhibition, % at 10 µM; hit rate 0.37% among 200,000; AID 1251; in the data active means inhibition above about 30%
Yeast lifespan up: yeast lifespan extension; S. cerevisiae growth with nicotinamide, OD615; deaD strain in restrictive glucose medium; inhibition of the nicotinamide effect, % at 10 µM; hit rate 0.68% among 130,000;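 active means inhibition above a set limit, placed 3 SD over the median of all compounds, cut at about 26% in these data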;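 further: 0% = nicotinamide-treated wells and 100% = cells grown without nicotinamide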
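Assay system: engineered S. cerevisiae DeaD replicative-lifespan strain, galactose-grown log-phase cells; Buffer or medium: CSMM-D glucose medium, restrictive; Probe or stimulus: nicotinamide 1.5 mM; Compound: single dose 10 µM compound, 0.25% DMSO; Schedule: 4 h preincubation then 48 h treatment at 30 °C; Technique: OD615 measurement.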
Efa HMGR inh: inhibitors of class II HMG-CoA reductase from Enterococcus faecalis; purified E. faecalis HMGR, NADPH absorbance 340 nm kinetic; inhibition, % at 10 µM; hit rate 0.41% among 190,000; AID 1066;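 active means inhibition above a set limit, the median over all tested compounds plus 3 SD, cut at about 9.5% in these data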;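 further: enzyme runs in reverse so mevalonate oxidation gives rising NADPH absorbance; 0% = complete reaction with DMSO and 100% = background rate lacking mevalonate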
BB579 growth dn: reduces growth of yeast BB579 in restrictive medium; hit rate 0.51% among 140,000; S. cerevisiae BB579 growth, OD615, 48 h; AID 804; inhibition, % at 10 µM;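 active means inhibition above a set limit, 3 SD over the mean compound inhibition, cut at about 44% in these data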
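Detection: OD615 turbidity measurement; Material: Saccharomyces cerevisiae DeaD strain BB579, replicative lifespan model yeast; Timing: 48 h exposure, 30 °C; Doses: single 10 µM dose; Medium: CSMM-D restrictive synthetic medium containing dextrose (glucose); Controls: amphotericin B at 10 µg/mL as positive control.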
Measles CPE: protection of cells from measles virus. Measles virus-infected cells, CPE protection, absorbance. protection (pct of control), % at 4 µM. hit rate 1.5% among 140,000; in the data active means protection mostly above about 24%, no sharp cut-off; inactive means mostly below about 26%
Rad51 HR inh: blocks human Rad51 in homologous recombination. hRad51 DNA strand exchange, fluorescence dequenching. inhibition, % at 10 µM. hit rate 0.085% among 200,000;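 active means inhibition above 40% at the single screening dose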;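 further: 0% = DMSO control wells and 100% = blanks with heterologous ssDNA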
Target sequence (Q06609 whole entry, looked up): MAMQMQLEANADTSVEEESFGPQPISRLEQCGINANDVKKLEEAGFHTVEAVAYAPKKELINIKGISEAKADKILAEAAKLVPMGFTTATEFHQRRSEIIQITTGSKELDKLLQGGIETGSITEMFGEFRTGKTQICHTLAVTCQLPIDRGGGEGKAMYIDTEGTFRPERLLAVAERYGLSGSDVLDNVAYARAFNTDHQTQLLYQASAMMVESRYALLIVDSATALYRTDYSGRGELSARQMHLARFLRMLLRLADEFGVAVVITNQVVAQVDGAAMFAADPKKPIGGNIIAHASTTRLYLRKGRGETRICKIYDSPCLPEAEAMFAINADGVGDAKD
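Material: Human Rad51 nucleoprotein filaments preassembled on unlabelled ssDNA | Also added: Labelled 47-mer dsDNA for strand exchange | Dosing: Single dose, 10 µM final compound | Schedule: 30-min compound preincubation and 15-min exchange, both room temperature | Technique: Fluorescence dequenching at 485/520 nm | Measure: Percent inhibition relative to plate controls and blanks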
Starred values were filed as active, the others as inactive; · = no result shown. Only some compounds are listed: those with a hit (about 2.4% of all), similar ones and a draw of the others.

SMILES	Arbovirus inh	Yeast lifespan up	Efa HMGR inh	BB579 growth dn	Measles CPE	Rad51 HR inh
Cc1cccc(C2c3[nH]c4ccccc4c3CCN2C(=O)c2cc(CC(C)C)[nH]c(=O)n2)n1 (configuration not stated)	-3.6	·	-2.5	·	·	5.9
COc1ccc(C(=O)Cn2c(Cl)nc3c2c(=O)n(C)c(=O)n3C)cc1	·	·	·	·	·	-3.0
c1ccc(-c2n[nH]c3c2CCC3)cc1	3.4	-7.0	-0.9	12.2	17.3	-1.2
O=C(O)CC/C(=C\c1cc([N+](=O)[O-])ccc1Cl)c1nc2ccccc2s1	-8.4	0.9	0.1	42.1	13.2	-3.2
CCCCNC(=S)NCc1ccc2c(c1)cc(C)n2C	12.2	-2.2	-0.7	44.7*	8.6	1.4
CCCSC(=O)N(CC)CC(=O)Nc1c(CC)cccc1CC	-3.3	30.3	4.2	0.0	9.3	2.1
CC1=NOC(=O)/C1=C\c1ccc(-c2ccc(Cl)cc2Cl)o1	-39.1	4.8	-1.6	45.1*	11.4	·
N#Cc1ccc(-c2ccc(OCC(=O)NCCc3ccccc3)cc2)cc1	-0.1	45.6*	-5.2	-52.2	9.0	8.2
CCC(=O)NC(c1ccc(C)cc1)c1cc([N+](=O)[O-])c2cccnc2c1O (configuration not stated)	-26.1	-3.8	-2.2	85.4*	17.3	9.4
C[C@]12C=CC(=O)C=C1CCC1C3CC[C@](O)(C(=O)CO)[C@@]3(C)CC3OC312 (some centres not stated)	13.8	5.9	1.5	-47.8	41.8*	-8.8
CCc1cccc(C)c1NC(=O)CN(C)Cc1ccc(Br)cc1	42.1*	·	-8.7	·	·	5.2
CCSc1nc2c(sc3nc(C)cc(C)c32)c(=O)[nH]1	36.6*	-13.2	0.2	-80.4	6.6	·
Cc1nn(CC(=O)Nc2cc(S(=O)(=O)N(C)C)ccc2Cl)c(C)c1[N+](=O)[O-]	3.4	2.2	-6.8	-36.7	40.5*	1.3
COc1ccc(Cn2c(C3CC3)nc3ccc(NC(=O)c4ccco4)cc3c2=O)cc1	-6.0	-8.9	-1.4	-68.0	36.5*	4.2
COC(=O)c1ccc(NC(=O)CN(C)Cc2cccc(F)c2)cc1	7.7	·	10.6*	·	·	3.1
Cc1ccc(C(=O)NC2c3ccccc3-c3ccccc32)cc1	-9.7	-3.9	-2.8	-4.7	8.6	1.0
C=CCC1Cc2c(cccc2[N+](=O)[O-])C(CC=C)N1 (configuration not stated)	-6.7	·	-0.6	·	·	7.9
COC(=O)/C(=C1/Oc2cc(C)oc(=O)c2S1)C(F)(F)F	-46.0	47.4*	-8.2	-19.4	-0.1	3.7
O=C(Nc1cccc(C(F)(F)F)c1)C(=O)N1CCCCC1	0.8	·	2.4	·	·	·
Cc1ccc(NC(=O)CC2S/C(=N/N=C/c3c[nH]c4ccccc34)NC2=O)cc1 (configuration not stated)	-15.2	-3.8	-3.8	-13.2	13.2	·
O=C(NCCc1ccccn1)c1cc(-c2cccc3ccccc23)nc2ccccc12	-6.6	28.1*	-7.7	-37.9	15.9	-9.1
CCC/C=C(\CCC)C(NC(=O)c1ccc(C(F)(F)F)cc1)c1ccccc1 (configuration not stated)	·	·	·	·	·	-11.5
COc1ccccc1N1CCN(C(=O)CSc2nnc3c4ccccc4nc(Cc4ccccc4)n23)CC1	7.2	-4.1	-4.8	-2.6	8.3	-7.9
COC(=O)c1sccc1NC(=O)c1csc(C)c1	2.5	-24.6	-3.4	-10.6	25.4*	-10.9
O=C(/C=C/Nc1ccc(F)cc1F)c1ccco1	-8.5	·	-7.2	·	·	5.5
SMILES	Arbovirus inh	Yeast lifespan up	Efa HMGR inh	BB579 growth dn	Measles CPE	Rad51 HR inh
COC(=O)c1ccccc1N/C=C/C(=O)c1ccc(Br)cc1	63.0*	-6.3	-5.3	-22.4	1.4	-3.9
O=C(NC(=S)NN1CCCCC1c1cccnc1)c1ccc(Cl)cc1Cl (configuration not stated)	·	·	·	·	·	8.6
O=C(COc1ccc(Cl)cc1[N+](=O)[O-])N/N=C/c1cccs1	3.4	·	1.4	·	·	8.5
O=C(CCc1nc2ccccc2c(=O)[nH]1)OCCOc1ccc(Cl)cc1	-1.6	·	0.0	·	·	-5.8
CN(C(=O)c1ccccn1)c1nnc(-c2cccnc2)s1	-1.4	-7.5	-3.9	-28.9	24.8	6.8
COCCOC(=O)/C(=C/c1ccc(OC(=O)c2ccccc2)cc1)C(C)=O	-3.0	38.9*	2.1	-43.6	9.3	-4.7
O=C(Nc1ccccc1)OCCNC(=O)c1cccc(Cl)c1	-0.2	-8.6	-5.0	-2.4	28.6*	-0.7
CCOc1ncnc2c1sc1nc(C)cc(C)c12	·	·	·	·	·	1.4
Cc1ncc(C23CC4CC(CC(C4)C2)C3)[nH]1	4.5	151.9*	-2.7	-34.3	9.2	-8.3
Cc1nn(CCO)c2nc(-c3cccs3)cc(C(F)(F)F)c12	-20.0	-3.0	0.4	-27.0	6.6	11.0
O=C(Nc1ccccc1N1CCOCC1)c1cccnc1	21.2	·	10.1*	·	·	-5.3
Cc1nc(SC2CC(=O)N(c3ccccc3)C2=O)nc2c1CCCC2 (configuration not stated)	20.6	-10.8	·	-5.3	74.6*	6.4
O=C(Nc1ccccc1)C(=O)Nc1ccccn1	-3.6	-18.6	-1.5	-47.0	26.5*	·
Cc1ccc(C)c(OCCCC(C)(C)C(=O)O)c1	5.5	17.5	9.6*	-5.2	8.8	-0.2
COc1ccc(-c2c(C)n([O-])c(C)c(-c3ccccc3)[n+]2=O)cc1OC	-2.2	-5.1	-2.7	-33.9	88.9*	-2.7
O=c1c2ccccc2nc(-c2ccccc2)n1CCCN1CCOCC1	7.5	-19.4	-0.2	9.0	25.5*	-1.2
CC(=O)c1sc(NC(=O)c2cc(-c3ccccc3)nn2-c2ccccc2)nc1C	16.9	1.0	-0.4	-27.1	6.8	6.0
CCN(CC)c1ccc(C=C2C(=O)OC(c3ccccc3)OC2=O)cc1 (configuration not stated)	5.8	·	0.4	·	·	-78.7
CCCC(=O)N(Cc1cc2ccccc2[nH]c1=O)c1ccccc1OC	1.5	-16.5	-2.7	-18.2	38.0*	-3.5
S=c1[nH]nc(-c2ccncc2)n1/N=C/c1cccc2ccccc12	5.1	0.6	-4.6	-10.1	29.3*	8.7
Cn1c(-c2c(N)n(-c3ccccc3)c3nc4ccccc4nc23)nc2ccccc21	64.1*	-8.5	-4.8	-28.6	28.5	-37.3
Oc1ccc(Cl)cc1CNn1cnnc1	-2.1	·	3.2	·	·	-6.8
OC(c1ccccc1)C1CN(Cc2ccccc2)CCC1(O)c1ccccc1 (configuration not stated)	32.6*	5.5	0.6	-5.2	15.7	-1.1
O=C(O)CCC(=O)Nc1sc2c(c1C(=O)Nc1ccccc1)CCCCC2	3.8	·	1.4	·	·	0.6
COc1cc2c(c(OC)c1)C(c1ccncc1)CC(=O)N2 (configuration not stated)	1.6	-0.2	5.3	-34.0	16.1	-3.5
Cc1cc(NC(=O)CSc2nc3cc(C(=O)NCCCOC(C)C)ccc3c(=O)n2Cc2ccco2)no1	8.1	·	-6.7	·	·	-0.3
CC(C)NC(=O)CC(=O)N/N=C\c1ccccc1C(=O)O	4.4	·	-2.2	·	·	-4.1
O=C(Nc1nc(-c2cc(F)ccc2F)cs1)C1=NN(c2ccccc2)C(=O)CC1	9.7	·	-2.1	·	·	-0.2
O=C(CSc1ccc(-c2ccc(F)cc2)nn1)N1CCOCC1	7.3	·	-2.5	·	·	1.2
CCC(C)NC(=O)c1cc(Sc2nnc(C)s2)nc2ccccc12 (configuration not stated)	-8.5	0.4	2.5	-25.4	4.7	-6.8

Assay outcomes from PubChem BioAssay.
